Entries after “also recorded” stand apart in the source; their conditions may differ.
Biological target: T1, hCCK2R (Homo sapiens, UniProt P32239)
T1 sequence (P32239 1-447): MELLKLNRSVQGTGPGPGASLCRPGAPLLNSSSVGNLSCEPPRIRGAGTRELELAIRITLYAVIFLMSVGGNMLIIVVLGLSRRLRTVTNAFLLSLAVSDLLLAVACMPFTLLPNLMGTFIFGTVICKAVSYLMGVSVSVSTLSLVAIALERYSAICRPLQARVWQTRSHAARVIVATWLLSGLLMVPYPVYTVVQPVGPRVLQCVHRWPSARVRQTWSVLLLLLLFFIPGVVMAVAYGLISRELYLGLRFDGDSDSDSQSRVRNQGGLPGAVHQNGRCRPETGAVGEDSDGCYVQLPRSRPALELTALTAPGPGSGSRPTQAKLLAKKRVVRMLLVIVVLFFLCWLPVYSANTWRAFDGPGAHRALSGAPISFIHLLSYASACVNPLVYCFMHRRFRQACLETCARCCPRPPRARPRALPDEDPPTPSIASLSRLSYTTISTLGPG
Test: Competitive binding assay
Details: against probe 3 (15 nM); concentration range 10^-5 to 10^-12 M
Method in brief: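 HEK-293 cells engineered to overexpress hCCK2R and hMC4R, kept in selective medium and seeded at 240,000 cells/well in six-well plates (~1 × 10^6 cells at 90% confluence). Medium replaced with test compound (10^-5 to 10^-12 M, twelve levels) plus 15 nM Eu-labelled CCK4 probe in binding buffer for 1 h, 37 °C, CO₂. Cells pelleted and washed three times in basic buffer. DELFIA enhancement for 1 h, 37 °C. Supernatant read by TRF. Ki reported with SEM.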

| SMILES | Competitive inhibition of probe 3 binding (in words) |
| --- | --- |
| NC(=O)[C@H](CO)NC(=O)CCCCCn1cc(COc2cc(OCc3cn(CCCCCC(=O)N[C@@H](CO)C(N)=O)nn3)cc(OCc3cn(CCCCCC(=O)N[C@@H](CO)C(N)=O)nn3)c2)nn1 [Compound 16] | not competitive inhibitors; also recorded: did not interfere with the binding and uptake of probe 3 |
| NC(=O)[C@H](CO)NC(=O)CCCCCn1cc(CN(Cc2cn(CCCCCC(=O)N[C@@H](CO)C(N)=O)nn2)Cc2cn(CCCCCC(=O)N[C@@H](CO)C(N)=O)nn2)nn1 [Compound 15] | not competitive inhibitors; also recorded: did not interfere with the binding and uptake of probe 3 |

From PMC4380538 (Bioorganic & medicinal chemistry, 2015)
